Read-outs that look alike come from different tables or passages of the source.
Assays:
[1] = biological target: BTN3A1 B30.2 charge reversal mutant (H378D, K393D, R412E, R418E, R469E) (Homo sapiens, UniProt O00481, H408D/K423D/R442E/R448E/R499E); assay: Isothermal titration calorimetry, B30.2 charge reversal mutant; format: binding; conditions: ITC; 25μM protein in cell, 500μM pAg in syringe
[2] = biological target: extracellular domain of BTN3A1 (Homo sapiens, UniProt O00481); assay: Isothermal titration calorimetry, pAg binding to BTN3A1 extracellular domain; conditions: ITC at multiple temperatures (25°C, 15°C); 100μM protein, 2mM cHDMAPP
[3] = biological target: G115 Vγ9Vδ2 TCR / BTN3A1 extracellular domain (Homo sapiens, UniProt O00481); format: binding; conditions: SPR; 1mM cHDMAPP co-injected
In short: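 G115 Vγ9Vδ2 TCR was C-terminally biotinylated and multimerized at a 60:1 ratio onto streptavidin-conjugated AmDex polymers. Serial dilutions from 1 ug/ml to 0.03125 ug/ml were injected over immobilized […] BTN3A1, with murine T22 protein also immobilized.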

human Vγ9Vδ2 T cells = format: cell-based
In short: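 Target HEK cells had endogenous BTN3A silenced by shRNA and were transiently re-transfected with BTN3A isoforms or position-351 mutants. Cells were pretreated 2 h at 37°C with anti-CD277 agonist mAb 20.1 or zoledronate, washed extensively, then cocultured 4 h at 37°C with polyclonal Vγ9Vδ2 T cells in complete RPMI with 10 μM monensin and labelled anti-CD107a. Cells were then stained for Vδ2 TCR and read by flow cytometry.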

Sequence of extracellular domain of BTN3A1 (O00481 30-254 limits assumed): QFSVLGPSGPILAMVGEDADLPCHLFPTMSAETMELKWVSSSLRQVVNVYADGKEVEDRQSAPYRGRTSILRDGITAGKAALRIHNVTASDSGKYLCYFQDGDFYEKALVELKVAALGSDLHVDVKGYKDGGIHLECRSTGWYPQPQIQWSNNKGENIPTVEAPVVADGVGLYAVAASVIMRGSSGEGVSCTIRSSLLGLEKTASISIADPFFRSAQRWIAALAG
Sequence of G115 Vγ9Vδ2 TCR / BTN3A1 extracellular domain (O00481 30-254): as the sequence (O00481 30-254 limits assumed) above
Sequence of BTN3A1 B30.2 charge reversal mutant (H378D, K393D, R412E, R418E, R469E) (O00481 322-513 H408D/K423D/R442E/R448E/R499E): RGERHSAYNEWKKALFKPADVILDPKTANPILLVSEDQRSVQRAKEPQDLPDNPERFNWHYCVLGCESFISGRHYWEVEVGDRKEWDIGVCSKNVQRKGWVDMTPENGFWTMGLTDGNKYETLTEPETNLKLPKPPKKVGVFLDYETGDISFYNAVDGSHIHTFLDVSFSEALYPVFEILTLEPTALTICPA

C/C(=C\CCP(=O)(O)OP(=O)(O)O)CO [cHDMAPP, hydroxy-methyl-butyl-pyrophosphonate]
binding to B30.2 charge reversal mutant [1]: no detectable binding
binding to the complete extracellular domain of BTN3A1 [2]: unable to detect binding
effect of co-injection on G115 AmDex TCR interaction with immobilized BTN3A1 [3]: did not alter observed interactions

O=P(O)(O)C(O)(Cn1ccnc1)P(=O)(O)O [zoledronate, Zoledronic acid monohydrate]
Vγ9Vδ2 T cell stimulation (CD107a) (human Vγ9Vδ2 T cells; BTN3A-silenced cells re-expressing BTN3A1_H351R): unable to mediate NBP induced stimulation
Vγ9Vδ2 T cell stimulation (CD107a) (human Vγ9Vδ2 T cells; BTN3A-silenced cells re-expressing BTN3A3_R351H): able to mediate NBP induced stimulation

— article PMC4028361 (Immunity, 2014)
